Measured values collected from several papers.
Compare with care: the assays were run in different laboratories.
Target: Serine/threonine-protein kinase MARK1 (MARK1, Homo sapiens, UniProt Q9P0L2)

CC(C)(O)c1cncc(-c2nc3ccc(F)cc3n2C2CC2)c1 — remaining binding (cell-free assay; competition with immobilised ligand; 1 µM): 100%
c1cncc(-c2cccc(Nc3nccc(NC4CCCCC4)n3)c2)c1 — remaining binding (binding; competition with immobilised ligand; 10 µM): 90%
Cn1cc(Cl)c2c(Oc3c(F)cc(Nc4cc(Cl)nc(N)n4)cc3F)ccnc21 — remaining binding (cell-free assay; competition with immobilised ligand; 0.1 µM): 100%
Nc1ncc2c(n1)-c1c([nH]c3ccc(C#CC4CC4)cc13)CCCC2 — remaining binding (binding; competition with immobilised ligand; 1 µM): 98%
CNC(=O)[C@@H]1CC[C@@H](n2c(-c3ccc4cnccc4c3)nc3ccc(C(=O)NCc4cccc(C(N)=O)c4)cc32)C1 — remaining binding (binding; competition with immobilised ligand; 1 µM): 94%
Cc1nc(Cc2cccc(C(F)(F)F)c2)sc1-c1ccc(C(N)=O)nc1 — remaining binding (cell-free assay; competition with immobilised ligand; 1 µM): 90%
CN(C)c1ncc(F)c(-c2cnn3ncccc23)n1 — remaining binding (binding; 1 µM): 100%
O=C(NCCCN1CCOCC1)c1ccc(Nc2nccc(-c3cc4ccccc4s3)n2)cc1 — remaining binding (binding; competition with immobilised ligand; 1 µM): 66%
O=C(Nc1c[nH]nc1C(=O)NC1CCNCC1)c1cc(F)cc(F)c1 — remaining binding (binding; competition with immobilised ligand; 1 µM): 100%
COc1ncc2cc3ccccc3nc2c1C#N — remaining binding (cell-free assay; competition with immobilised ligand; 5 µM): 65%
Cn1nc(C(=O)NCc2ccc(C(=O)O)cc2)cc1-c1ccc2[nH]ccc2c1 — remaining binding (cell-free assay; competition with immobilised ligand; 0.1 µM): 100%
O=C(NCCCN1CCOCC1)c1ccc(Nc2ncc(Cl)c(-c3ccc(Cl)s3)n2)cc1 — remaining binding (binding; competition with immobilised ligand; 1 µM): 25%
F[C@@H]1CCN(c2nccc(-c3cnn4ncccc34)n2)C1 — remaining binding (binding; 1 µM): 100%
CNC(=O)Nc1ccc2c(c1)CC[C@@]21OC(=O)N(CC(=O)N(Cc2ccc(F)cc2)[C@@H](C)C(F)(F)F)C1=O — remaining binding (cell-free assay; competition with immobilised ligand; 1 µM): 89%
C[C@H]1CCN(c2nccc(-c3cnn4ncccc34)n2)C1 — remaining binding (binding; 1 µM): 92%
COc1cc(-c2cn(C3CCc4c(F)cccc4N(CC(F)(F)F)C3=O)nn2)ccc1-n1cnc(C)c1 (stereo not shown) — remaining binding (cell-free assay; competition with immobilised ligand; 1 µM): 100%
N[C@@H]1CCN(c2nccc(-c3cnn4ncccc34)n2)C1 — remaining binding (binding; 1 µM): 100%
CCN1CCN(Cc2ccc(C(=O)Nc3ccc(C)c(Oc4ccc5c(c4)CC(=O)N5)c3)cc2C(F)(F)F)CC1 — remaining binding (binding; competition with immobilised ligand; 1 µM): 100%
CN(C)c1nccc(-c2cnc3ncccn23)n1 — remaining binding (binding; 1 µM): 80%
Cc1cc(NC(=O)c2cccc(S(F)(F)(F)(F)F)c2)cc(-n2ccn3nc(-c4cccnc4)cc23)c1 — remaining binding (cell-free assay; competition with immobilised ligand; 1 µM): 100%
COc1ccnn2ncc(-c3ccnc(N(C)C)n3)c12 — remaining binding (binding; 1 µM): 97%
O=C(c1ccc(Nc2nccc(-c3cc4ccccc4s3)n2)cc1)N1CCC(N2CCCC2)CC1 — remaining binding (binding; competition with immobilised ligand; 1 µM): 62%
